Reference: paper PMC3710115 (Nature communications, 2013)

Tests used:
r(CUG)12-MBNL1 complex = assay: TR-FRET inhibition of r; assay type: binding; details: RNA and small molecule pre-incubated followed by addition of MBNL1
In short: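 5'-Biotinylated folded RNA (60 °C for 5 min, slow cooling) or MBNL1-His6 was pre-incubated with test compound for 30 min at room temperature; the order depended on the compound. The partner was then added for 15 min at room temperature, followed by streptavidin-XL665 and Tb-anti-His6, and TR-FRET was read. IC50 was obtained from a four-parameter logistic fit.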

[1] = tested on: cells stably expressing firefly luciferase mRNA lacking r(CUG)^exp; assay: Control luciferase reporter lacking r; assay type: cell-based; details: 20 µM compound
[2] = tested on: C2C12 cells stably expressing firefly luciferase mRNA with r(CUG)800 in the 3' UTR; assay: Luciferase reporter model of the DM1 translational defect; assay type: cell-based; details: 20 µM compound; +r(CUG)^exp; no change = 0%
In short: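 C2C12 cells stably express firefly luciferase mRNA with a (CTG)800 expansion in the 3' UTR. Cells were dosed with 20 µM test compound. Luciferase activity was measured in cell extracts and expressed as percentage increase over untreated cells, where 0 means no change.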

[3] = tested on: 5'CAG/3'GAC motif displayed by r(CAG)^exp; details: ref [40]; cited from earlier work
[4] = tested on: DM1 cellular model systems; details: ref [27], [38]; cited from earlier work

| SMILES | IC50 (r(CUG)12-MBNL1 complex) [µM] | change in luciferase activity in control cells [1] | increase in luciferase activity relative to untreated cells [2] | selectivity over fully paired RNAs [3] [fold] | dosage required to improve pre-mRNA splicing defects in cellular models [4] [µM] |
| --- | --- | --- | --- | --- | --- |
| O=C(O)C1Nc2c(O)cccc2C2C=CCC12 (stereo not shown) [Compound 3, 6-hydroxy-3a,4,5,9b-tetrahydro-3H-cyclopenta[c]quinoline-4-carboxylic acid] | 242 ± 1 | slight increase | ca. 125% |  |  |
| Oc1nc(Nc2ccc(F)cc2)cc2ccccc12 [Compound 4, 3-((4-fluorophenyl)amino)isoquinolin-1-ol] | 12 ± 1 |  | ca. 125% |  |  |
| N=C(N)c1ccc(-c2cc3ccc(C(=N)N)cc3[nH]2)cc1 [DAPI, 4',6-diamidino-2-phenylindole] |  |  |  | > 10 |  |
| N=C(N)c1ccc(OCCCCCOc2ccc(C(=N)N)cc2)cc1 [pentamidine] |  |  |  |  | 25 |
